Data reported in ChEMBL document CHEMBL1140198, “Studies on novel 4beta-[(4-substituted)-1,2,3-triazol-1-yl] podophyllotoxins as potential anticancer agents” (Eur J Med Chem, 2008).

Tests used:
Type in all cases: functional, cell-based
HEp-2 = test: Cytotoxicity against human HEP2 cells by sulforhodamine B assay
Outline: (§1)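 Log-phase cells seeded at 10⁴ cells/well and allowed to attach for 24 h at 37 °C, 5% CO₂. Then exposed to test samples over a 1:10 serial dilution series for 48 h under the same conditions, four replicate wells per condition. Fixed with 50% chilled TCA for 1 h at 4 °C, stained with sulforhodamine B, and the bound dye dissolved in Tris buffer.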

HCT-15 = test: Cytotoxicity against human HCT-15 cells by sulforhodamine B assay; outline: as §1
A549 = test: Cytotoxicity against human A549 cells by sulforhodamine B assay; outline: as §1
DU-145 = test: Cytotoxicity against human DU145 cells by sulforhodamine B assay; outline: as §1
PC-3 = test: Cytotoxicity against human PC-3 cells by sulforhodamine B assay; outline: as §1
SF-295 = test: Cytotoxicity against human SF295 cells by sulforhodamine B assay; outline: as §1
[1] = Cytotoxicity against human 502713 cells by sulforhodamine B assay; outline: as §1

SMILES	IC50 (HEp-2)	IC50 (HCT-15)	IC50 (A549)	IC50 (DU-145)	IC50 (PC-3)	IC50 (SF-295)	IC50 [1]
COc1cc([C@@H]2c3cc4c(cc3[C@@H](n3cc(CNc5cccc(Cl)c5)nn3)[C@H]3COC(=O)[C@H]23)OCO4)cc(OC)c1OC	1.37 µM	0.34 µM	4.99 µM	0.93 µM	1.18 µM	0.84 µM	0.71 µM
COc1cc([C@@H]2c3cc4c(cc3[C@@H](n3cc(CNc5ccccc5C)nn3)[C@H]3COC(=O)[C@H]23)OCO4)cc(OC)c1O	1.5 µM	0.14 µM	5.17 µM	1.19 µM	1.53 µM	0.96 µM	0.62 µM
COc1cc([C@@H]2c3cc4c(cc3[C@@H](n3cc(CNc5ccccc5)nn3)[C@H]3COC(=O)[C@H]23)OCO4)cc(OC)c1O	2.96 µM	0.4 µM	7.46 µM	1.09 µM	1.03 µM	0.7 µM	0.68 µM
COc1cc([C@@H]2c3cc4c(cc3[C@@H](n3cc(CNc5cccc([N+](=O)[O-])c5)nn3)[C@H]3COC(=O)[C@H]23)OCO4)cc(OC)c1OC	3.65 µM	0.04 µM	5.78 µM	0.65 µM	0.74 µM	0.68 µM	0.56 µM
COc1cc([C@@H]2c3cc4c(cc3[C@@H](n3cc(CNc5ccccc5)nn3)[C@H]3COC(=O)[C@H]23)OCO4)cc(OC)c1OC	4.64 µM	0.14 µM	6.1 µM	1.12 µM	0.88 µM	0.78 µM	0.61 µM
COc1cc([C@@H]2c3cc4c(cc3[C@@H](n3cc(CNc5ccccc5C)nn3)[C@H]3COC(=O)[C@H]23)OCO4)cc(OC)c1OC	9.14 µM	0.36 µM	7.88 µM	1.06 µM	1.09 µM	1.94 µM	0.78 µM
COc1cc([C@@H]2c3cc4c(cc3[C@@H](n3cc(CNc5cccc([N+](=O)[O-])c5)nn3)[C@H]3COC(=O)[C@H]23)OCO4)cc(OC)c1O	4.1 µM	1.55 µM	7.43 µM	4.37 µM	6.63 µM	4.2 µM	1.19 µM
COc1cc([C@@H]2c3cc4c(cc3[C@@H](n3cc(CNc5cccc(Cl)c5)nn3)[C@H]3COC(=O)[C@H]23)OCO4)cc(OC)c1O	1.22 µM	4.22 µM	8.63 µM	4.16 µM	1.37 µM	3.11 µM	0.98 µM
COc1cc([C@@H]2c3cc4c(cc3[C@@H](n3cc(CNc5ccccc5Cl)nn3)[C@H]3COC(=O)[C@H]23)OCO4)cc(OC)c1OC	1.26 µM	1.43 µM	9.24 µM	3.57 µM	3.45 µM	1 µM	1.88 µM
COc1cc([C@@H]2c3cc4c(cc3[C@@H](O[C@@H]3O[C@@H]5CO[C@@H](C)O[C@H]5[C@H](O)[C@H]3O)[C@H]3COC(=O)[C@H]23)OCO4)cc(OC)c1O [ETOPOSIDE]	2.15 µM	1.48 µM	5.62 µM	3.85 µM	17.4 µM	13.3 µM	2.42 µM
COc1cc([C@@H]2c3cc4c(cc3[C@H](O)[C@H]3COC(=O)[C@H]23)OCO4)cc(OC)c1OC [PODOFILOX]	1.42 µM	1 µM	7.63 µM	2.97 µM	18.9 µM	5.69 µM	3.88 µM
